Here are results for two compounds from ChEMBL document CHEMBL1250451, “Mechanistic insights into a Ca2+-dependent family of alpha-mannosidases in a human gut symbiont” (Nat Chem Biol, 2010).

Common to all, as to type: protein assay
Test [1] addresses Alpha-1,2-mannosidase family protein (BT_1032) (Bacteroides thetaiotaomicron, UniProt Q8A8Y5). Briefly: Inhibition of Bacteroides thetaiotaomicron GH92 alpha-mannosidase 1032 assessed as reduction of mannose release using 4NP-mannopyranoside substrate. A digest of the protocol: (§1)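 Recombinant His-tagged GH92 enzymes were expressed in E. coli Tuner or B834 and purified by IMAC. Mannose release was measured at 37 °C in 100 mM MOPS, pH 7.0, with 2 mM CaCl2. The read-out was a coupled-enzyme mannose detection system with ATP and NADP+ at 1 mM, following NADPH at 340 nm. At least five inhibitor concentrations were tested, with substrate ≪ Km. Ki was taken from the x-intercept of […] versus inhibitor concentration.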

Test [2] concerns the target Alpha-1,2-mannosidase (BT_1878) (Bacteroides thetaiotaomicron, UniProt Q8A6K3). Briefly: Inhibition of Bacteroides thetaiotaomicron GH92 alpha-mannosidase 1878 assessed as reduction of mannose release using 4NP-mannopyranoside substrate. A digest of the protocol:
as §1

Test [3] has as its target T1, Alpha-1,2-mannosidase (BT_2199) (Bacteroides thetaiotaomicron, UniProt Q8A5N9).
T1 sequence (Q8A5N9 whole entry): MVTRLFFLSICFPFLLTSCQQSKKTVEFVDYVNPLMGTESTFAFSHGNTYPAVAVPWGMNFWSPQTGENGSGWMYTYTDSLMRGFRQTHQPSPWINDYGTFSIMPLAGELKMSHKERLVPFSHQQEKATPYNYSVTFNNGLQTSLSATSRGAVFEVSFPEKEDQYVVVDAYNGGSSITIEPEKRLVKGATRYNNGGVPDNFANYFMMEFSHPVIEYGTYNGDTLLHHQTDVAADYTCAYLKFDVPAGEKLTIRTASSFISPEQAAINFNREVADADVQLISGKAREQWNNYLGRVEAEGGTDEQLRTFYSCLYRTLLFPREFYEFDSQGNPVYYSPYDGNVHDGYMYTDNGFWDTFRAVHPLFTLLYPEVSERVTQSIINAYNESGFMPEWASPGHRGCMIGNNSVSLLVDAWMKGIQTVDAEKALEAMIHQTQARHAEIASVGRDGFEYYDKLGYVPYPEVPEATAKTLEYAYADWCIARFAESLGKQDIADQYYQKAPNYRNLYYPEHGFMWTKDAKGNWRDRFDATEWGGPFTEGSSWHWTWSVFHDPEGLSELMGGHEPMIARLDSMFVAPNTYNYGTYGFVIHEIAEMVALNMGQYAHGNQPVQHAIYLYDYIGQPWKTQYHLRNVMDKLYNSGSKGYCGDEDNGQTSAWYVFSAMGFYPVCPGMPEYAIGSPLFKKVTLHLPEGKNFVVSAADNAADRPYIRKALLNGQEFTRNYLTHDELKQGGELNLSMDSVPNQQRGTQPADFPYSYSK
Nature of the test: Inhibition of Bacteroides thetaiotaomicron GH92 alpha-mannosidase 2199 assessed as reduction of mannose release using 4NP-mannopyranoside substrate. A digest of the protocol: (§2)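 Recombinant enzymes expressed in E. coli. Bt3990 was purified by IMAC, anion exchange and size exclusion; Bt2199 by IMAC only. Ki was measured with at least five inhibitor concentrations at a substrate concentration ≪ Km for each enzyme. Ki was taken as the x-axis intercept of a plot of […] against inhibitor concentration.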

The target of test [4] is Alpha-1,2-mannosidase (BT_2948) (Bacteroides thetaiotaomicron, UniProt Q8A3K6). Briefly: Inhibition of Bacteroides thetaiotaomicron GH92 alpha-mannosidase 2948 assessed as reduction of mannose release using 4NP-mannopyranoside substrate. The method in brief: as §1
Test [5] has as its target Alpha-1,2-mannosidase, putative (BT_3130) (Bacteroides thetaiotaomicron, UniProt Q8A325). Briefly: Inhibition of Bacteroides thetaiotaomicron GH92 alpha-mannosidase 3130 assessed as reduction of mannose release using 4NP-mannopyranoside substrate. A digest of the protocol: as §1
Test [6] has as its target Alpha-1,2-mannosidase (BT_3784) (Bacteroides thetaiotaomicron, UniProt Q8A182). Briefly: Inhibition of Bacteroides thetaiotaomicron GH92 alpha-mannosidase 3784 assessed as reduction of mannose release using 4NP-mannopyranoside substrate. A digest of the protocol:
as §1

The target in test [7] is Alpha-1,2-mannosidase (BT_3858) (Bacteroides thetaiotaomicron, UniProt Q8A113). Nature of the test: Inhibition of Bacteroides thetaiotaomicron GH92 alpha-mannosidase 3858 assessed as reduction of mannose release using 4NP-mannopyranoside substrate. A digest of the protocol:
as §1

In test [8] the target is Glycoside hydrolase family 92 (BT_3962) (Bacteroides thetaiotaomicron, UniProt Q8A0Q9). Nature of the test: Inhibition of Bacteroides thetaiotaomicron GH92 alpha-mannosidase 3962 assessed as reduction of mannose release using 4NP-mannopyranoside substrate. The method in brief: as §1
The target in test [9] is Glycoside hydrolase family 92 (BT_3963) (Bacteroides thetaiotaomicron, UniProt Q8A0Q8). Briefly: Inhibition of Bacteroides thetaiotaomicron GH92 alpha-mannosidase 3963 assessed as reduction of mannose release using 4NP-mannopyranoside substrate. A digest of the protocol:
as §1

Test [10] concerns the target Alpha-1,2-mannosidase (BT_3965) (Bacteroides thetaiotaomicron, UniProt Q8A0Q6). Nature of the test: Inhibition of Bacteroides thetaiotaomicron GH92 alpha-mannosidase 3965 assessed as reduction of mannose release using 4NP-mannopyranoside substrate. The method in brief:
as §1

For test [11], the target named is Alpha-1,2-mannosidase (BT_3991) (Bacteroides thetaiotaomicron, UniProt Q8A0N0). Briefly: Inhibition of Bacteroides thetaiotaomicron GH92 alpha-mannosidase 3991 assessed as reduction of mannose release using 4NP-mannopyranoside substrate. A digest of the protocol: as §1
Test [12] deals with Alpha-1,2-mannosidase (BT_3994) (Bacteroides thetaiotaomicron, UniProt Q8A0M7). Briefly: Inhibition of Bacteroides thetaiotaomicron GH92 alpha-mannosidase 3994 assessed as reduction of mannose release using 4NP-mannopyranoside substrate. The method in brief:
as §1

Test [13] has as its target Alpha-1,2-mannosidase, putative (BT_4073) (Bacteroides thetaiotaomicron, UniProt Q8A0E8). Briefly: Inhibition of Bacteroides thetaiotaomicron GH92 alpha-mannosidase 4073 assessed as reduction of mannose release using 4NP-mannopyranoside substrate. A digest of the protocol: as §1
Test [14] addresses Alpha-1,2-mannosidase (BT_4092) (Bacteroides thetaiotaomicron, UniProt Q8A0C9). Briefly: Inhibition of Bacteroides thetaiotaomicron GH92 alpha-mannosidase 4092 assessed as reduction of mannose release using 4NP-mannopyranoside substrate. The method in brief: as §1
The target of test [15] is Alpha-1,2-mannosidase family protein (BT_4093) (Bacteroides thetaiotaomicron, UniProt Q8A0C8). Briefly: Inhibition of Bacteroides thetaiotaomicron GH92 alpha-mannosidase 4093 assessed as reduction of mannose release using 4NP-mannopyranoside substrate. The method in brief: as §1
The target of test [16] is Alpha-1,2-mannosidase (BT_3990) (Bacteroides thetaiotaomicron, UniProt Q8A0N1). Briefly: Inhibition of Bacteroides thetaiotaomicron GH92 alpha-mannosidase 3990 assessed as reduction of mannose release using 4NP-mannopyranoside substrate. The method in brief:
as §2

Sequence of Alpha-1,2-mannosidase (BT_3965) (Q8A0Q6 whole entry, change not shown): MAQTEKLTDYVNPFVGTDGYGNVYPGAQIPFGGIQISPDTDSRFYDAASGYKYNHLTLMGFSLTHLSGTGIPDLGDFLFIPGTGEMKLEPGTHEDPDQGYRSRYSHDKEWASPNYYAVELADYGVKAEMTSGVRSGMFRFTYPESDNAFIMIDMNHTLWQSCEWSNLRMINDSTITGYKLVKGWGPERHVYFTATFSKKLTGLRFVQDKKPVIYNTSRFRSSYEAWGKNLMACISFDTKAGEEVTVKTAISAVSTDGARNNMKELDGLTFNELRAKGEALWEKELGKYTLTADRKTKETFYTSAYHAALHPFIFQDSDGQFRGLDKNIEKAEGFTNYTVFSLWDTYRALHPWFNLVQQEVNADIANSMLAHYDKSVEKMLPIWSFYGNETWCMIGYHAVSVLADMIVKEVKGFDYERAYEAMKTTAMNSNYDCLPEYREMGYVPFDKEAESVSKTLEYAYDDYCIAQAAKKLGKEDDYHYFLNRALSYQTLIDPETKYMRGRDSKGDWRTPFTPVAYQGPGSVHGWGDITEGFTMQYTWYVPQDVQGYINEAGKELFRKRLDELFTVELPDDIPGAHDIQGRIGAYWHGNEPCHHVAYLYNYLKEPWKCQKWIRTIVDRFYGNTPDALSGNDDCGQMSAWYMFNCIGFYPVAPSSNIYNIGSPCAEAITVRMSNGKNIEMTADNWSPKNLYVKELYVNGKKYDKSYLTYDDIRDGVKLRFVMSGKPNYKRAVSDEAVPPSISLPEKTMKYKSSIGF
Sequence of Alpha-1,2-mannosidase (BT_4092) (Q8A0C9 whole entry, change not shown): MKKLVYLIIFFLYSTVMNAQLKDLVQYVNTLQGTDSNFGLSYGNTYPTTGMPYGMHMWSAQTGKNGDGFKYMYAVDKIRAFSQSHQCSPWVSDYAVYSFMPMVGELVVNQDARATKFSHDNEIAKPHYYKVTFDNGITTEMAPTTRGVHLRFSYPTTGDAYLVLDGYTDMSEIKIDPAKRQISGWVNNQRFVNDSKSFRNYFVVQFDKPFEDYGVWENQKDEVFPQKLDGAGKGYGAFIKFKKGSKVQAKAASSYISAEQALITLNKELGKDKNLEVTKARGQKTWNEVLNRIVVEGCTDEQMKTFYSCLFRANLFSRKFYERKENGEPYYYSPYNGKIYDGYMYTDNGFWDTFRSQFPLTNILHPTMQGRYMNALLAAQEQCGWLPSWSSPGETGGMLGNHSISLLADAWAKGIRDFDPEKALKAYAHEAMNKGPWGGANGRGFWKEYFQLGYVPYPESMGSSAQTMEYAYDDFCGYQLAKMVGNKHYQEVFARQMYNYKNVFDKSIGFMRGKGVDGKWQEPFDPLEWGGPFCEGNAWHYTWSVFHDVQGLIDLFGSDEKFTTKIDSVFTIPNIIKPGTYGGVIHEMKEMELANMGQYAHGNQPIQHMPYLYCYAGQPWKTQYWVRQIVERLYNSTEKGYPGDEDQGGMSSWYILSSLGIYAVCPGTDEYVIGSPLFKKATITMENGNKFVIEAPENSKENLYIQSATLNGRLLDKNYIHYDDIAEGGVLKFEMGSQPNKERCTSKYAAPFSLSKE
Sequence of Alpha-1,2-mannosidase (BT_3858) (Q8A113 whole entry, change not shown): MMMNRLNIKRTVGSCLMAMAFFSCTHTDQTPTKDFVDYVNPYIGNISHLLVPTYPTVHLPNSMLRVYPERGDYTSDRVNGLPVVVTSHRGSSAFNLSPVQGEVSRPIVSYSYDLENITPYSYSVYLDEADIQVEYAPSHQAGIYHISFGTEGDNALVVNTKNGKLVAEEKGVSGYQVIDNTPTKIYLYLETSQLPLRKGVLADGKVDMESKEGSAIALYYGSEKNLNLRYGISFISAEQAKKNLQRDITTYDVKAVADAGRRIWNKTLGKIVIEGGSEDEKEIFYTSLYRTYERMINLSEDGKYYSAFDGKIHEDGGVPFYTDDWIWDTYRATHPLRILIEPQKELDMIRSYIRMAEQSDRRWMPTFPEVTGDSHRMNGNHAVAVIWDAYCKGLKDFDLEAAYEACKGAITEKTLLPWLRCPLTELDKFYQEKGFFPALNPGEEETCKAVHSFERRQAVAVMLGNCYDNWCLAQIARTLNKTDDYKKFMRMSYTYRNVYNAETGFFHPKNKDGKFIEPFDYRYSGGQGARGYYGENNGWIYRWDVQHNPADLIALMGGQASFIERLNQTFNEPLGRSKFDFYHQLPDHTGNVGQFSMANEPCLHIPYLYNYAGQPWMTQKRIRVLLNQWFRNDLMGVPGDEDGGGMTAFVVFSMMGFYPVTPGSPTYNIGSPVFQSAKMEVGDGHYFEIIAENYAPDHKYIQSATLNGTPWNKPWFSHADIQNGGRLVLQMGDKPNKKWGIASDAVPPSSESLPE
Sequence of Alpha-1,2-mannosidase (BT_2948) (Q8A3K6 whole entry, change not shown): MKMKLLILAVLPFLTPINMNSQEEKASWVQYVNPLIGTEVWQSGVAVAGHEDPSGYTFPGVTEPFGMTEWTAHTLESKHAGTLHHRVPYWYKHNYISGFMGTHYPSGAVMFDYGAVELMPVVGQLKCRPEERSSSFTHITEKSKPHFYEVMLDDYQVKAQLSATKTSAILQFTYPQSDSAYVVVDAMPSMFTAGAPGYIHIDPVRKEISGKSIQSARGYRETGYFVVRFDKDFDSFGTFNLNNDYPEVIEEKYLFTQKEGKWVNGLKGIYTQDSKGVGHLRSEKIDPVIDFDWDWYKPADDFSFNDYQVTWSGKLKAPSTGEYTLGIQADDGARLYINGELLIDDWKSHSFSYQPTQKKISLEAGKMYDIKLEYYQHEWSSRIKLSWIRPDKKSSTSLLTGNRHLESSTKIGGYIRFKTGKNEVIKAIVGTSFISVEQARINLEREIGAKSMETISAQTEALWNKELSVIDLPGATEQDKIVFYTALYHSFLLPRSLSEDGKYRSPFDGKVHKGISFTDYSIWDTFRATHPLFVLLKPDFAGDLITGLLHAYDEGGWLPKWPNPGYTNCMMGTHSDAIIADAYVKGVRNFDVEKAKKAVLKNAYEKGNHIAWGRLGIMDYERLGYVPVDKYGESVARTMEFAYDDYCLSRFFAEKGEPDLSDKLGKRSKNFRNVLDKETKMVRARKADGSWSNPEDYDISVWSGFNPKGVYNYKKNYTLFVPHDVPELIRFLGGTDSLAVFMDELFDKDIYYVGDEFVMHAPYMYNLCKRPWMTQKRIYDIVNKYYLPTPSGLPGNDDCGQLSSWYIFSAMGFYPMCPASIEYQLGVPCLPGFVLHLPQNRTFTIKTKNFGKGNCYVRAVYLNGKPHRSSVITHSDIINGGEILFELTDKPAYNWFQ
Sequence of Alpha-1,2-mannosidase family protein (BT_1032) (Q8A8Y5 whole entry, change not shown): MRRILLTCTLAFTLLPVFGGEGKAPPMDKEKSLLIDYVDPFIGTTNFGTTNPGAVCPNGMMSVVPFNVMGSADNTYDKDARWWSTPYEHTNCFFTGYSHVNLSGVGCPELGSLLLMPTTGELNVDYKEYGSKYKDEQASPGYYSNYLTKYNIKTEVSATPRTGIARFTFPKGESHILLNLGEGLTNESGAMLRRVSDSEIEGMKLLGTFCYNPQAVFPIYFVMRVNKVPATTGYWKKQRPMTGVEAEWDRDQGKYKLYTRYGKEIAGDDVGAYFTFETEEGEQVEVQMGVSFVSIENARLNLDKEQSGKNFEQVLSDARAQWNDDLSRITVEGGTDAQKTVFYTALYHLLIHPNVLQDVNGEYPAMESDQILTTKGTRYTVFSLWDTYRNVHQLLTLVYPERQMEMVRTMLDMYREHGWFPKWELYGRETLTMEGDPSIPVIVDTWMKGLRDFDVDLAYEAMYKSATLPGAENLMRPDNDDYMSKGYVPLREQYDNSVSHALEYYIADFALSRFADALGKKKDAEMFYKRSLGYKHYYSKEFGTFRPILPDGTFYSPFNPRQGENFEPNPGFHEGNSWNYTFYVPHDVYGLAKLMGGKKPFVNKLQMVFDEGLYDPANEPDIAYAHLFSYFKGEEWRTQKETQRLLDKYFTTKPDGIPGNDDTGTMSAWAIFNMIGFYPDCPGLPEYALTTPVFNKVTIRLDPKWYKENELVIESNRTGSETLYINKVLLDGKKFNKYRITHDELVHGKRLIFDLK
Sequence of Glycoside hydrolase family 92 (BT_3962) (Q8A0Q9 whole entry, change not shown): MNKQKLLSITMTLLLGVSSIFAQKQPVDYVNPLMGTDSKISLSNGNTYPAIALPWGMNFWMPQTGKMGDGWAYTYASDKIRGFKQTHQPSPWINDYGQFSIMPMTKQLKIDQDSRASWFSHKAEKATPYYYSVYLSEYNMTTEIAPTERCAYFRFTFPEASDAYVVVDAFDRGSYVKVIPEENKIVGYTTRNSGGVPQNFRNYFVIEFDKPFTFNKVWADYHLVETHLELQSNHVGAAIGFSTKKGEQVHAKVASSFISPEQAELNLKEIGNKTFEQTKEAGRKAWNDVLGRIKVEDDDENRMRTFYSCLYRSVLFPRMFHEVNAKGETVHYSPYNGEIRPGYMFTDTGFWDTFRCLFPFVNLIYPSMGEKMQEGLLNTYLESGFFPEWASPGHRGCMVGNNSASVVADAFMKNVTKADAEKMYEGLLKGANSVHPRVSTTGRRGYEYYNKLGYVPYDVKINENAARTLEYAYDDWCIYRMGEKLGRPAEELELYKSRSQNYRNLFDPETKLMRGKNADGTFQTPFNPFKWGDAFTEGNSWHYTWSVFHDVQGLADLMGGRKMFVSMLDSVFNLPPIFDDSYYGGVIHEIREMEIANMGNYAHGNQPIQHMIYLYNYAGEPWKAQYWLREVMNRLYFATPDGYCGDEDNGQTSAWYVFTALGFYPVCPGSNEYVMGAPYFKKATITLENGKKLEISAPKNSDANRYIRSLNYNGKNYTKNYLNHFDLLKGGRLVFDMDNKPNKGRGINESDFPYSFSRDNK

One may read the Ki as a dissociation constant, usually derived from enzyme kinetics or from competition with a known ligand. Take `OC[C@@H]1[C@@H](O)[C@H](O)[C@H](O)c2nccn21` [MANNOIMIDAZOLE]: the inhibitory constant (Ki) in test [1] is 600 µM; in test [2] it was 1800 µM; in test [3], 90 µM; in test [4], 70 µM; in [5], 1 µM; in [6] it was 5800 µM. For the same compound, the Ki was determined as 260 µM in [7]; 270 µM in [8]; 790 µM in [9]; 0.4 µM in test [10]; 46 µM in [11]; 43 µM in test [12]. In addition, the figures for the Ki in [13], in test [14] and in [15] were 360 µM, 1600 µM and 860 µM, respectively.

In the case of `OC[C@H]1NC[C@@H](O)[C@@H](O)[C@@H]1O` [DEOXYMANNOJIRIMYCIN], the Ki in [3] stood at 13000 µM; in test [16] it was 12000 µM.
